Activity calls are given as the source filed them. No cut-off for these calls is given here.
Assays:
PC-3 [1] = test: Growth inhibition of human PC3 cells at 1 uM after 72 hrs by MTT assay relative to control; format: functional; settings: for inhibition of growth at 1 µM: Homo sapiens, PC-3, 72 h, read-out: GI
How it was run: (§1)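 Cells in RPMI 1640 with 10% heat-inactivated FBS, 37 °C, 5% CO2. Seeded at 2 × 10³ cells per well. Compounds dissolved in DMSO, diluted in medium, tested at 1–100 μM for 72 h; 0.1% DMSO control. MTT read-out, absorbance at 595 nm. Mean ± SD of triplicate experiments. IC50 taken from the dose–response curve.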

PC-3 [2] = test: Growth inhibition of human PC3 cells at 10 uM after 72 hrs by MTT assay relative to control; format: functional; settings: for inhibition of growth at 10 µM: Homo sapiens, PC-3, 72 h, read-out: GI; how it was run: as §1
Bcap37 [3] = test: Growth inhibition of human Bcap37 cells at 10 uM after 72 hrs by MTT assay relative to control; format: functional; settings: for inhibition of growth at 10 µM: Homo sapiens, Bcap37, 72 h, read-out: GI; how it was run: as §1
Bcap37 [4] = test: Growth inhibition of human Bcap37 cells at 1 uM after 72 hrs by MTT assay relative to control; format: functional; settings: for inhibition of growth at 1 µM: Homo sapiens, Bcap37, 72 h, read-out: GI; how it was run: as §1
BGC-823 [5] = test: Growth inhibition of human BGC823 cells at 10 uM after 72 hrs by MTT assay relative to control; format: functional; settings: BGC-823, 72 h, read-out: GI; how it was run: as §1
BGC-823 [6] = test: Growth inhibition of human BGC823 cells at 1 uM after 72 hrs by MTT assay relative to control; format: functional; settings: BGC-823, 72 h, read-out: GI; how it was run: as §1
[7] = target: T1, Mitogen-activated protein kinase; ERK1/ERK2 (Homo sapiens) (UniProt P27361+P28482); test: Inhibition of EGF-induced ERK1/2 phosphorylation in human PC3 cells at 10 uM incubated for 60 mins prior to EGF-treatment measured after 10 mins by Western blotting analysis; format: cell-based; settings: PC-3
T1 sequence (P27361 whole entry, looked up): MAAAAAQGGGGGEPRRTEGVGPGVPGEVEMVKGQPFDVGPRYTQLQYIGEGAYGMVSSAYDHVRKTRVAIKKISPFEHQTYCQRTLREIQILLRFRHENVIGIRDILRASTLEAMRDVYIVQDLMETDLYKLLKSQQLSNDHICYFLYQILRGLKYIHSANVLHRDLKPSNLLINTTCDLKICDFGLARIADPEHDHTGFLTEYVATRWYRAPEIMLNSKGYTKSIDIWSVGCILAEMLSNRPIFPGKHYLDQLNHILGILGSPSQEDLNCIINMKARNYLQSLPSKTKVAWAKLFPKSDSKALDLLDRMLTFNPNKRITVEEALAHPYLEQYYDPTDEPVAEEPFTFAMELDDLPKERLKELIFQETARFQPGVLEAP
T1 sequence (P28482 whole entry, looked up): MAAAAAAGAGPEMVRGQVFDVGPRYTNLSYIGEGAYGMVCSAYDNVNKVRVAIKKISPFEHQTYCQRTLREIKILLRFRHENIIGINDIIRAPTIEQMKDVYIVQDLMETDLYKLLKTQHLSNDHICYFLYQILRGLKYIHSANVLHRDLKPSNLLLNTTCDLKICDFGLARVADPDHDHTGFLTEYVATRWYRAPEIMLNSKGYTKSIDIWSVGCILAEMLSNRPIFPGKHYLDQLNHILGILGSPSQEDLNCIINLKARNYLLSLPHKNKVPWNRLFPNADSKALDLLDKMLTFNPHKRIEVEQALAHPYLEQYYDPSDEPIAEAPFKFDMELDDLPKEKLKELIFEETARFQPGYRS
How it was run: (§2)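 PC3 cells grown 36–48 h in RPMI 1640 with 10% FBS at 37 °C, then serum-starved 24 h. Treated with compound for 60 min, then EGF 10 ng/mL for 10 min; quenched on ice. Cells washed with cold PBS and lysed in NP-40/SDS buffer with Na3VO4 and NaF. Run on 10% SDS-PAGE, PVDF blot probed for pERK1/2 with actin as loading control, ECL detection.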

[8] = target: T1, Mitogen-activated protein kinase; ERK1/ERK2 (Homo sapiens); test: Inhibition of EGF-induced ERK1/2 phosphorylation in human PC3 cells at 5.12 uM incubated for 60 mins prior to EGF-treatment measured after 10 mins by Western blotting analysis; format: cell-based; settings: PC-3; how it was run: as §2
Bcap37 [9] = test: Growth inhibition of human Bcap37 cells after 72 hrs by MTT assay; format: functional, cell-based; settings: Bcap37, 72 h; how it was run: as §1
BGC-823 [10] = test: Growth inhibition of human BGC823 cells after 72 hrs by MTT assay; format: functional, cell-based; settings: BGC-823, 72 h; how it was run: as §1
PC-3 [11] = test: Growth inhibition of human PC3 cells after 72 hrs by MTT assay; format: functional, cell-based; settings: PC-3, 72 h; how it was run: as §1
[12] = target: T1, Mitogen-activated protein kinase; ERK1/ERK2 (Homo sapiens); test: Inhibition of EGF-induced ERK1/2 phosphorylation in human PC3 cells at 1.28 uM incubated for 60 mins prior to EGF-treatment measured after 10 mins by Western blotting analysis; format: cell-based; settings: PC-3; how it was run: as §2

Row | SMILES | inhibition of growth at 10 µM (PC-3 [2]) | inhibition of growth at 10 µM (Bcap37 [3]) | inhibition of growth at 1 µM (Bcap37 [4]) | inhibition of growth at 1 µM (PC-3 [1]) | inhibition of growth at 10 µM (BGC-823 [5]) | inhibition of growth at 1 µM (BGC-823 [6]) | inhibition [7] | also measured
1 | COc1cc2ncnc(Nc3cccc(F)c3)c2c(OC)c1OC [listing 1 of 2 here] | 21.5% | – | – | – | – | – | – | growth inhibition (GI) (PC-3 [1]): 14.7%
2 | COc1cc2ncnc(Nc3ccccc3[N+](=O)[O-])c2c(OC)c1OC | 25.5% | 15.4% | -8.3% | 11.3% | – | – | – | –
3 | COc1cc2ncnc(Nc3ccc(C)cc3)c2c(OC)c1OC | 45.6% | 11.1% | 7.3% | 23.8% | 19.3% | 1.2% | Active | inhibition [8]: Active
4 | COc1cc2ncnc(Nc3cc(F)ccc3Br)c2c(OC)c1OC | 34.7% | 18.9% | 10.5% | 12.8% | 60.7% | 12.4% | – | –
5 | COc1cc2ncnc(Nc3ccc(F)cc3)c2c(OC)c1OC | 9.1% | 10.8% | 7.8% | 3.1% | – | – | Active | inhibition [8]: Active
6 | COc1cc2ncnc(Nc3ccc(Cl)cc3)c2c(OC)c1OC | 31.3% | 26.4% | 22.2% | 6.3% | 43% | 15.5% | – | –
7 | COc1cc2ncnc(Nc3cccc(Cl)c3)c2c(OC)c1OC [listing 1 of 2 here] | – | – | – | – | – | – | – | growth inhibition (GI) (Bcap37 [3]): 28.8%; growth inhibition (GI) (Bcap37 [4]): 14.1%; growth inhibition (GI) (PC-3 [1]): -4.5%; growth inhibition (GI) (PC-3 [2]): 11.9%
8 | COc1cc2ncnc(Nc3cccc(F)c3)c2c(OC)c1OC.Cl | – | 13.5% | 7% | 14.9% | – | – | – | growth inhibition (GI) (PC-3 [2]): 38.9%
9 | COc1cc(Nc2ncnc3cc(OC)c(OC)c(OC)c23)c(C(=O)O)cc1OC | 40.4% | 53.7% | 40.9% | 12.5% | 34.3% | 13.2% | – | –
10 | COc1cc2ncnc(Nc3c(C)cc(C)cc3Br)c2c(OC)c1OC | 19.8% | – | – | 9.7% | 11.4% | 0.6% | – | –
11 | COc1cc2ncnc(Nc3cc(I)ccc3C(=O)O)c2c(OC)c1OC | 22.6% | 20.7% | 19.4% | 14.1% | 51.9% | 42.2% | – | –
12 | COc1cc2ncnc(Nc3cc(C(F)(F)F)ccc3Br)c2c(OC)c1OC | 25.3% | – | – | -3.9% | 23.2% | 2.1% | – | –
13 | COc1cc2ncnc(Nc3ccccc3F)c2c(OC)c1OC | 24% | – | – | 0.9% | – | – | Active | –
14 | COc1cc2ncnc(Nc3cccc(Br)c3)c2cc1OC | 62.8% | 43.4% | 19.8% | 21.5% | 32.6% | 9.3% | – | IC50 (Bcap37 [9]): 15.7 µM; IC50 (BGC-823 [10]): 14.4 µM; IC50 (PC-3 [11]): 8.3 µM
15 | COc1cc2ncnc(Nc3c(F)cc(F)cc3Br)c2c(OC)c1OC | 43% | 2.2% | 4.3% | 8.1% | 68.4% | 38.5% | – | –
16 | COc1cc2ncnc(Nc3ccc(Br)cc3Cl)c2c(OC)c1OC | 49.7% | 18.6% | 8.7% | -8.4% | – | – | – | –
17 | COc1cc2ncnc(Nc3cccc([N+](=O)[O-])c3)c2c(OC)c1OC | 26.4% | 50% | 31.6% | 14.5% | 16.3% | 9% | – | –
18 | COc1cc2ncnc(Nc3cccc(C(F)(F)F)c3)c2c(OC)c1OC | 46.6% | 23.5% | 21% | 14.9% | 24.3% | 1% | Active | inhibition [12]: Active
19 | COc1cc2ncnc(Nc3cccc(Cl)c3)c2c(OC)c1OC.Cl | – | 17.5% | 11% | – | 23.9% | 5.9% | – | growth inhibition (GI) (PC-3 [1]): 16.9%; growth inhibition (GI) (PC-3 [2]): 28.8%
20 | COc1cc2ncnc(Nc3ccc(Br)cc3)c2c(OC)c1OC | 22.2% | 26.1% | 10.4% | 1% | 32.6% | 13.8% | Active | –
21 | COc1cc2ncnc(Nc3ccc([N+](=O)[O-])cc3)c2c(OC)c1OC | 24.9% | -16.3% | -12% | 7.9% | – | – | – | –
22 | COc1cc2ncnc(Nc3cccc(F)c3)c2c(OC)c1OC [listing 2 of 2 here] | – | – | – | – | – | – | Active | inhibition [8]: Active
23 | COc1cc2ncnc(Nc3cccc(Cl)c3)c2c(OC)c1OC [listing 2 of 2 here] | – | – | – | – | – | – | Active | –
24 | COc1cc2ncnc(Nc3cc(C(F)(F)F)ccc3F)c2c(OC)c1OC | 29.2% | 27.6% | 14.4% | 7.6% | – | – | Active | –
25 | COc1cc2ncnc(NCCc3cccc(F)c3)c2c(OC)c1OC | 61.7% | 45.8% | 2.1% | 35.6% | 58.9% | 40.8% | – | –
26 | COc1cc2ncnc(Nc3cccc(C(F)(F)F)c3F)c2c(OC)c1OC | 42.7% | 69.3% | 11.3% | 9.2% | 41.9% | 3.9% | – | –
27 | COc1cc2ncnc(Nc3ccc(C(F)(F)F)cc3)c2c(OC)c1OC | 29% | 32.3% | 8.6% | 7.4% | 17.4% | 2.4% | Active | inhibition [12]: Active
28 | COc1cc2ncnc(Nc3ccc(O)cc3)c2c(OC)c1OC | 24.6% | 3.3% | -7.5% | 9.3% | – | – | Active | –

Reference: ChEMBL document CHEMBL2407062, “Synthesis and anticancer activities of 5,6,7-trimethoxy-N-phenyl(ethyl)-4-aminoquinazoline derivatives” (Eur J Med Chem, 2013)
